Test results from the RNAGym collection of RNA variant scans (doi:10.1126/science.aae0568).
Fewer inactive variants are shown than the library holds.

B1: tRNA (parent)
chain: GUUCCGUUGGCGUAAUGGUAACGCGUCUCCCUCCUAAGGAGAAGACUGCGGGUUCGAGUCCCGUACGGAACG

Variants of: B1
Assay: yeast fitness relative to wild type (ratio to wild type); higher = fitter; tRNA-Arg(CCU), competitive growth, 37 C, YPD
Summary of the method: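 For this measurement, the tRNA-Arg(CCU) gene was varied by chemical synthesis at a 3% per-site mutation rate across 69 sites, and each variant was placed at the native genomic locus in Saccharomyces cerevisiae. The pooled strains went through a 24-hour competition in YPD at 37°C in six parallel replicates, with amplicons from start and end populations read by 100-nucleotide paired-end sequencing. Darwinian fitness relative to wild type followed from the change in each genotype's frequency. Genotypes needed ≥ 100 starting reads, and estimates < 0.5 were set to 0.5.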

| Variant | yeast fitness |
| --- | --- |
| G9A G48A G68C | 0.984 |
| G9A C11A G38C A40C | ≤ 0.5 |
| U8G G25C G41C | 0.644 |
| G9A C33G G44A C49G | 0.607 |
| G9A G10C G17A G25A C31U | ≤ 0.5 |
| G9A A42G C62A | ≤ 0.5 |
| G9A G25C A42C | 1 |
| U8G C24A C30G A40G U47G C55U | 0.512 |
| G9A C33U A42C A69U | ≤ 0.5 |
| U8G C60G C61A | 0.597 |
| G9A A40C G68A | ≤ 0.5 |
| G9A C24G C49U C55G G58A | ≤ 0.5 |
| G9A C31U A37C G63A | ≤ 0.5 |
| G9A A20G A21U | 0.57 |
| G9A U13A A65G C66U | ≤ 0.5 |
| G9A A37G | 0.795 |
| G9A C11U C31U U59A | ≤ 0.5 |
| G9A A14C U32A A70G | ≤ 0.5 |
| U8G G12A A37C A43U C66A A70C | 0.597 |
| G9A A37C C62G | ≤ 0.5 |
| G9A C24A G38A | ≤ 0.5 |
| G9A C11U A36C C49G U53G | ≤ 0.5 |
| G9A A37C A45U | ≤ 0.5 |
| U8G C34G C55A C66U | ≤ 0.5 |

| Variant | yeast fitness |
| --- | --- |
| G9A G51A A57U U59C | ≤ 0.5 |
| G9A A36U G39A | 0.535 |
| U8G G17A G48C | ≤ 0.5 |
| G9A G44A G48A G50C | ≤ 0.5 |
| G9A U16A G25C C46G | 0.588 |
| U8G U35A | ≤ 0.5 |
| G9A G18A C60G | ≤ 0.5 |
| G9A A21U G48C C55A C66G G67C | ≤ 0.5 |
| G9A G50A C55U | 0.59 |
| G9A C24A C55A | ≤ 0.5 |
| G9A A14G C22U C31A C34U A36C A45C C61U U64A | 0.546 |
| G9A C27G A37G U53A | ≤ 0.5 |
| U8G G10C A20G C55U | ≤ 0.5 |
| U8G U28A C34A C66A | ≤ 0.5 |
| U8G C24G U59A C60A | ≤ 0.5 |
| G9A C49U C55A | ≤ 0.5 |
| G9A A15U A20G G44C C61U | ≤ 0.5 |
| U8G U13A A43G U53A G68A | ≤ 0.5 |
| U8G G48A | 0.531 |
| G9A G68A | 0.864 |
| G9A A70G | 1.06 |
| U8G G9C G68A | ≤ 0.5 |
| G9A G18A C24A G39A A43C | 0.558 |
| G9A G25U A36U G56C A65C | 0.717 |

| Variant | yeast fitness |
| --- | --- |
| G9A C31U A40C C66A | ≤ 0.5 |
| G9A C11G C24G A42U | ≤ 0.5 |
| U8G C24G G41A A69U | ≤ 0.5 |
| G9A A15G A43G C49G U53G | 0.553 |
| G9A C34G U53C A57C A69U | ≤ 0.5 |
| G9A C34U C61G | 0.521 |
| G9A G23C U59A | ≤ 0.5 |
| U8G G10C U19A C22U C55G | ≤ 0.5 |
| G9A C11U A36C G48C | ≤ 0.5 |
| G9A C30G G68U | ≤ 0.5 |
| G9A A14C G38C G68A | ≤ 0.5 |
| G9A C30G U32C A40G G50C A57U | ≤ 0.5 |
| U8G G12A U32A G50C G52C C55U | ≤ 0.5 |
| G9A A45U U64C | 0.57 |
| G9A C46G | 0.993 |
| G9A G39C G44C C55A | 0.606 |
| G9A C29G G44A | 0.614 |
| G9A G67U | 0.863 |
| G9A C11G C24G C27A U28C A65U | ≤ 0.5 |
| G9A C11G G50A G51A | ≤ 0.5 |
| G9A G63C | 0.872 |
| U8G C22G G48A C60A U64C A69C | 0.561 |
| G9A G12C G25C C30G C31A G50A G51C | ≤ 0.5 |
| U8G C22U C62A | 0.559 |

| Variant | yeast fitness |
| --- | --- |
| G9A C22A U53A A57G | 0.554 |
| G9A C29U C46U G67C | 0.583 |
| G9A G10A U28C | ≤ 0.5 |
| U8G U26A A43C C49U C55G C60A | ≤ 0.5 |
| G9A A36G G67C | 0.664 |
| U8G U28A C34G G39C A57G C66U | ≤ 0.5 |
| U8G G10A | ≤ 0.5 |
| U8G G10C U13G C55G U59A | ≤ 0.5 |
| G9A C30A A42C | 0.562 |
| G9A A20G C62U | 0.736 |
| G9A A42C G58A | 0.917 |
| U8G G17A A20C C22G C29G C34G G68A | 0.606 |
| G9A U13C C27G U53A C60A A65G | ≤ 0.5 |
| G9A C46G U53C A65G | ≤ 0.5 |
| U8G C24G C33G A36U C49G C62G C66G A69C | 0.602 |
| G9A U16A A42C U53C A65C | ≤ 0.5 |
| U8G C24A C30G A40G U47G C55U C66U A70C | ≤ 0.5 |
| G9A C55G U64A | ≤ 0.5 |
| G9A A57C | 0.591 |
| G9A G23A G25C U28C | ≤ 0.5 |
| G9A C31A A42C A57G | 0.522 |
| G9A C22U C30A C49A C55A C62U C66U | ≤ 0.5 |
| U8G G12A U13G C22G C24G A36G A37C A57U G68C | 0.589 |
| G9A C11A C22G U35C | ≤ 0.5 |

| Variant | yeast fitness |
| --- | --- |
| U8G C27A C61A | ≤ 0.5 |
| G9A C24G C27U G44C C61G | ≤ 0.5 |
| G9A A45U G48A G56A | 0.701 |
| U8G G25C G52C | ≤ 0.5 |
| G9A C24A U59A | ≤ 0.5 |
| U8G U26A A43C | 0.55 |
| G9A A65G G68C | 0.594 |
| U8G U35A A70U | ≤ 0.5 |
| G9A A21C C22A C66U | ≤ 0.5 |
| G9A A37C A65C | 0.56 |
| G9A C24G G41C U53C G58U | ≤ 0.5 |
| U8G C62G | 0.533 |
| U8G U26A A40G A43C C55G C60A | ≤ 0.5 |
| G9A G25C C30U A57G | 0.526 |
| U8G U35G A70C | 0.536 |
| G9A U16C A20G A42G | ≤ 0.5 |
| G9A A14G G23A G41C G51C | ≤ 0.5 |
| G9A A21C G25C | 0.565 |
| G9A C31G A65C | ≤ 0.5 |
| G9A C33U C55G | 0.66 |
| G9A U16C | 1.05 |
| G9A U16A | 1.08 |
| G9A C29A A42C C55U | ≤ 0.5 |
| U8G G17A G56C | ≤ 0.5 |

| Variant | yeast fitness |
| --- | --- |
| G9A G48A G50C A65G C66U | ≤ 0.5 |
| G9A G38C | 0.758 |
| G9A G48A G50C | 0.581 |
| G9A C49U A69U | 0.785 |
| U8G C24G C55A A65U | ≤ 0.5 |
| G9A A20U C34G A42U G68C | ≤ 0.5 |
| G9A C31A A43U C61A | ≤ 0.5 |
| G9A C22U U26A A43U A65U | ≤ 0.5 |
| U8G C34G | ≤ 0.5 |
| G9A C24U A40U A57C | ≤ 0.5 |
| U8G U35A G41A U54A C55U | ≤ 0.5 |
| G9A U13G A36G U59A | 0.68 |
| G9A C11A C24U C34A A37U C62A C66A | ≤ 0.5 |
| G9A C22A A57G | 0.628 |
| U8G C46A C55A | ≤ 0.5 |
| G9A A21C G25C U64A G67A | ≤ 0.5 |
| G9A C60G | 0.629 |
| U8G U13C A36C U53C | ≤ 0.5 |
| G9A C11U A15C A20G G48A C60G | 0.662 |
| G9A A65C | 0.93 |
| G9A A40U A65U | 0.718 |
| U8G U32C C66U | ≤ 0.5 |
| G9A G10A A21G G56A A65U | ≤ 0.5 |
| U8G C11U | 0.646 |

| Variant | yeast fitness |
| --- | --- |
| G9A C11U A36C A57G G68C | ≤ 0.5 |
| U8G G9U C30A C61A | 0.539 |
| U8G U47G C49A A69U | ≤ 0.5 |
| G9A G58A | 0.918 |
| G9A C34G C66U | ≤ 0.5 |
| G9A C11G U19C G67A | ≤ 0.5 |
| U8G G10C U13G C29A C34G A43C C60G | ≤ 0.5 |
| U8G C24A C30G A40G | 0.559 |
| G9A C22G U35C A37U | 0.535 |
| G9A G41A | 1.02 |
| U8G A70U | 0.59 |
| U8G U35C A57C | ≤ 0.5 |
| G9A G12C C31A C33G A45G A70U | ≤ 0.5 |
| G9A C27G C29A C49G | ≤ 0.5 |
| G9A A20G U59A C66G | ≤ 0.5 |
| G9A C31U C49U A69C | ≤ 0.5 |
| G9A C33U A37U | 0.605 |
| G9A C11G C24G U32A G58C | ≤ 0.5 |
| G9A C29G U53G | ≤ 0.5 |
| G9A C24U C30U U32G A65C C66G | ≤ 0.5 |
| G9A C11U C29A U53G | ≤ 0.5 |
| G9A G10C C34A | ≤ 0.5 |
| G9A C22U C30G C61U A70U | ≤ 0.5 |
